In ChEMBL document CHEMBL1154358, “Xanalteric acids I and II and related phenolic compounds from an endophytic Alternaria sp. isolated from the mangrove plant Sonneratia alba” (J Nat Prod, 2009):
Values after ≈ are worked out from the molar mass of the structure shown. Active and inactive are the calls of the source.

tested on: Escherichia coli; experiment: Antibacterial activity against multidrug-resistant Escherichia coli by broth dilution method; type: functional, organism-based; details: not given
Method in brief: (§1)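 Dilution assay following EUCAST criteria against multidrug-resistant bacterial or fungal strains. Compounds were tested from 250 down to 0.48 μg/mL. MIC was taken as the lowest concentration at which bacterial or fungal growth was inhibited.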

Row | SMILES | Activity
1 | O=C1C=Cc2c3c4c(c(O)ccc4c4ccc(O)c1c24)OC(C(=O)O)C3O (configuration not stated) [XANALTERIC ACID I] | inactive
2 | COc1cc(O)c(C(=O)O)c(-c2c(C)cc(C(=O)O)oc2=O)c1 [ALTERNARIAN ACID] | inactive
3 | COc1cc(O)c2c(c1)C1C[C@H](O)[C@@H](O)C[C@@]1(C)OC2=O (some centres not stated) | inactive
4 | O=C1C[C@@H](O)[C@H]2c3c(ccc(O)c31)-c1ccc(O)c3c1[C@]2(O)C=CC3=O | inactive
5 | COc1cc(O)c2c(=O)oc3cc(O)cc(C)c3c2c1 | inactive
6 | COc1c(CC(C)O)c2c3c(CC(C)O)c(OC)c(=O)c4c(O)cc5c(c6c(cc(O)c(c1=O)c62)OCO5)c43 (configuration not stated) | inactive
7 | O=C1C=Cc2c3c4c(c(O)ccc4c4ccc(O)c1c24)OC(O)(C(=O)O)C3 (configuration not stated) [XANALTERIC ACID II] | inactive

tested on: Klebsiella pneumoniae; experiment: Antibacterial activity against multidrug-resistant Klebsiella pneumoniae by broth dilution method; type: functional, organism-based; details: not given; method in brief: as §1

Row | SMILES | Activity
8 | O=C1C=Cc2c3c4c(c(O)ccc4c4ccc(O)c1c24)OC(C(=O)O)C3O (configuration not stated) [XANALTERIC ACID I] | inactive
9 | COc1cc(O)c(C(=O)O)c(-c2c(C)cc(C(=O)O)oc2=O)c1 [ALTERNARIAN ACID] | inactive
10 | COc1cc(O)c2c(c1)C1C[C@H](O)[C@@H](O)C[C@@]1(C)OC2=O (some centres not stated) | inactive
11 | O=C1C[C@@H](O)[C@H]2c3c(ccc(O)c31)-c1ccc(O)c3c1[C@]2(O)C=CC3=O | inactive
12 | COc1cc(O)c2c(=O)oc3cc(O)cc(C)c3c2c1 | inactive
13 | COc1c(CC(C)O)c2c3c(CC(C)O)c(OC)c(=O)c4c(O)cc5c(c6c(cc(O)c(c1=O)c62)OCO5)c43 (configuration not stated) | inactive
14 | O=C1C=Cc2c3c4c(c(O)ccc4c4ccc(O)c1c24)OC(O)(C(=O)O)C3 (configuration not stated) [XANALTERIC ACID II] | inactive

tested on: Enterobacter cloacae; experiment: Antibacterial activity against multidrug-resistant Enterobacter cloacae by broth dilution method; type: functional; details: not given; method in brief: as §1

Row | SMILES | Activity
15 | COc1cc(O)c(C(=O)O)c(-c2c(C)cc(C(=O)O)oc2=O)c1 [ALTERNARIAN ACID] | inactive
16 | COc1cc(O)c2c(c1)C1C[C@H](O)[C@@H](O)C[C@@]1(C)OC2=O (some centres not stated) | inactive
17 | O=C1C[C@@H](O)[C@H]2c3c(ccc(O)c31)-c1ccc(O)c3c1[C@]2(O)C=CC3=O | inactive
18 | COc1cc(O)c2c(=O)oc3cc(O)cc(C)c3c2c1 | inactive
19 | COc1c(CC(C)O)c2c3c(CC(C)O)c(OC)c(=O)c4c(O)cc5c(c6c(cc(O)c(c1=O)c62)OCO5)c43 (configuration not stated) | inactive

tested on: Streptococcus pneumoniae; experiment: Antibacterial activity against multidrug-resistant Streptococcus pneumoniae by broth dilution method; type: functional; details: not given; method in brief: as §1

Row | SMILES | Activity
20 | COc1cc(O)c(C(=O)O)c(-c2c(C)cc(C(=O)O)oc2=O)c1 [ALTERNARIAN ACID] | inactive
21 | COc1cc(O)c2c(c1)C1C[C@H](O)[C@@H](O)C[C@@]1(C)OC2=O (some centres not stated) | inactive
22 | O=C1C[C@@H](O)[C@H]2c3c(ccc(O)c31)-c1ccc(O)c3c1[C@]2(O)C=CC3=O | inactive
23 | COc1cc(O)c2c(=O)oc3cc(O)cc(C)c3c2c1 | inactive
24 | COc1c(CC(C)O)c2c3c(CC(C)O)c(OC)c(=O)c4c(O)cc5c(c6c(cc(O)c(c1=O)c62)OCO5)c43 (configuration not stated) | inactive

tested on: Staphylococcus aureus; experiment: Antibacterial activity against methicillin-resistant Staphylococcus aureus by broth dilution method; type: functional; details: not given; method in brief: as §1

Row | SMILES | MIC [µg/mL] | Activity
25 | O=C1C=Cc2c3c4c(c(O)ccc4c4ccc(O)c1c24)OC(C(=O)O)C3O (configuration not stated) [XANALTERIC ACID I] | 125 (≈ 343 µM) | –
26 | COc1cc(O)c(C(=O)O)c(-c2c(C)cc(C(=O)O)oc2=O)c1 [ALTERNARIAN ACID] | – | inactive
27 | COc1cc(O)c2c(c1)C1C[C@H](O)[C@@H](O)C[C@@]1(C)OC2=O (some centres not stated) | – | inactive
28 | O=C1C[C@@H](O)[C@H]2c3c(ccc(O)c31)-c1ccc(O)c3c1[C@]2(O)C=CC3=O | – | inactive
29 | COc1cc(O)c2c(=O)oc3cc(O)cc(C)c3c2c1 | – | inactive
30 | COc1c(CC(C)O)c2c3c(CC(C)O)c(OC)c(=O)c4c(O)cc5c(c6c(cc(O)c(c1=O)c62)OCO5)c43 (configuration not stated) | – | inactive
31 | O=C1C=Cc2c3c4c(c(O)ccc4c4ccc(O)c1c24)OC(O)(C(=O)O)C3 (configuration not stated) [XANALTERIC ACID II] | 250 (≈ 686 µM) | –

tested on: Pichia kudriavzevii; experiment: Antifungal activity against multidrug-resistant Candida krusei by broth dilution method; type: functional, organism-based; details: not given; method in brief: as §1

Row | SMILES | Activity
32 | O=C1C=Cc2c3c4c(c(O)ccc4c4ccc(O)c1c24)OC(C(=O)O)C3O (configuration not stated) [XANALTERIC ACID I] | inactive
33 | COc1cc(O)c(C(=O)O)c(-c2c(C)cc(C(=O)O)oc2=O)c1 [ALTERNARIAN ACID] | inactive
34 | COc1cc(O)c2c(c1)C1C[C@H](O)[C@@H](O)C[C@@]1(C)OC2=O (some centres not stated) | inactive
35 | O=C1C[C@@H](O)[C@H]2c3c(ccc(O)c31)-c1ccc(O)c3c1[C@]2(O)C=CC3=O | inactive
36 | COc1cc(O)c2c(=O)oc3cc(O)cc(C)c3c2c1 | inactive
37 | COc1c(CC(C)O)c2c3c(CC(C)O)c(OC)c(=O)c4c(O)cc5c(c6c(cc(O)c(c1=O)c62)OCO5)c43 (configuration not stated) | inactive
38 | O=C1C=Cc2c3c4c(c(O)ccc4c4ccc(O)c1c24)OC(O)(C(=O)O)C3 (configuration not stated) [XANALTERIC ACID II] | inactive

tested on: Aspergillus fumigatus; experiment: Antifungal activity against multidrug-resistant Aspergillus fumigatus by broth dilution method; type: functional, organism-based; details: not given; method in brief: as §1

Row | SMILES | Activity
39 | O=C1C=Cc2c3c4c(c(O)ccc4c4ccc(O)c1c24)OC(C(=O)O)C3O (configuration not stated) [XANALTERIC ACID I] | inactive
40 | COc1cc(O)c(C(=O)O)c(-c2c(C)cc(C(=O)O)oc2=O)c1 [ALTERNARIAN ACID] | inactive
41 | COc1cc(O)c2c(c1)C1C[C@H](O)[C@@H](O)C[C@@]1(C)OC2=O (some centres not stated) | inactive
42 | O=C1C[C@@H](O)[C@H]2c3c(ccc(O)c31)-c1ccc(O)c3c1[C@]2(O)C=CC3=O | inactive
43 | COc1cc(O)c2c(=O)oc3cc(O)cc(C)c3c2c1 | inactive
44 | COc1c(CC(C)O)c2c3c(CC(C)O)c(OC)c(=O)c4c(O)cc5c(c6c(cc(O)c(c1=O)c62)OCO5)c43 (configuration not stated) | inactive
45 | O=C1C=Cc2c3c4c(c(O)ccc4c4ccc(O)c1c24)OC(O)(C(=O)O)C3 (configuration not stated) [XANALTERIC ACID II] | inactive

tested on: Aspergillus ficuum; experiment: Antifungal activity against multidrug-resistant Aspergillus ficuum by broth dilution method; type: functional; details: not given

Row | SMILES | Activity
46 | COc1cc(O)c(C(=O)O)c(-c2c(C)cc(C(=O)O)oc2=O)c1 [ALTERNARIAN ACID] | inactive
47 | COc1cc(O)c2c(c1)C1C[C@H](O)[C@@H](O)C[C@@]1(C)OC2=O (some centres not stated) | inactive
48 | O=C1C[C@@H](O)[C@H]2c3c(ccc(O)c31)-c1ccc(O)c3c1[C@]2(O)C=CC3=O | inactive
49 | COc1cc(O)c2c(=O)oc3cc(O)cc(C)c3c2c1 | inactive
50 | COc1c(CC(C)O)c2c3c(CC(C)O)c(OC)c(=O)c4c(O)cc5c(c6c(cc(O)c(c1=O)c62)OCO5)c43 (configuration not stated) | inactive

tested on: Candida albicans; experiment: Antifungal activity against multidrug-resistant Candida albicans by broth dilution method; type: functional; details: not given; method in brief: as §1

Row | SMILES | Activity
51 | COc1cc(O)c(C(=O)O)c(-c2c(C)cc(C(=O)O)oc2=O)c1 [ALTERNARIAN ACID] | inactive
52 | COc1cc(O)c2c(c1)C1C[C@H](O)[C@@H](O)C[C@@]1(C)OC2=O (some centres not stated) | inactive
53 | O=C1C[C@@H](O)[C@H]2c3c(ccc(O)c31)-c1ccc(O)c3c1[C@]2(O)C=CC3=O | inactive
54 | COc1cc(O)c2c(=O)oc3cc(O)cc(C)c3c2c1 | inactive
55 | COc1c(CC(C)O)c2c3c(CC(C)O)c(OC)c(=O)c4c(O)cc5c(c6c(cc(O)c(c1=O)c62)OCO5)c43 (configuration not stated) | inactive

tested on: Enterococcus faecium; experiment: Antibacterial activity against multidrug-resistant Enterococcus faecium by broth dilution method; type: functional; details: not given; method in brief: as §1

Row | SMILES | Activity
56 | COc1cc(O)c(C(=O)O)c(-c2c(C)cc(C(=O)O)oc2=O)c1 [ALTERNARIAN ACID] | inactive
57 | COc1cc(O)c2c(c1)C1C[C@H](O)[C@@H](O)C[C@@]1(C)OC2=O (some centres not stated) | inactive
58 | O=C1C[C@@H](O)[C@H]2c3c(ccc(O)c31)-c1ccc(O)c3c1[C@]2(O)C=CC3=O | inactive
59 | COc1cc(O)c2c(=O)oc3cc(O)cc(C)c3c2c1 | inactive
60 | COc1c(CC(C)O)c2c3c(CC(C)O)c(OC)c(=O)c4c(O)cc5c(c6c(cc(O)c(c1=O)c62)OCO5)c43 (configuration not stated) | inactive

tested on: Acinetobacter baumannii; experiment: Antibacterial activity against multidrug-resistant Acinetobacter baumannii by broth dilution method; type: functional, organism-based; details: not given

Row | SMILES | Activity
61 | O=C1C=Cc2c3c4c(c(O)ccc4c4ccc(O)c1c24)OC(C(=O)O)C3O (configuration not stated) [XANALTERIC ACID I] | inactive
62 | COc1cc(O)c(C(=O)O)c(-c2c(C)cc(C(=O)O)oc2=O)c1 [ALTERNARIAN ACID] | inactive
63 | COc1cc(O)c2c(c1)C1C[C@H](O)[C@@H](O)C[C@@]1(C)OC2=O (some centres not stated) | inactive
64 | O=C1C[C@@H](O)[C@H]2c3c(ccc(O)c31)-c1ccc(O)c3c1[C@]2(O)C=CC3=O | inactive
65 | COc1cc(O)c2c(=O)oc3cc(O)cc(C)c3c2c1 | inactive
66 | COc1c(CC(C)O)c2c3c(CC(C)O)c(OC)c(=O)c4c(O)cc5c(c6c(cc(O)c(c1=O)c62)OCO5)c43 (configuration not stated) | inactive
67 | O=C1C=Cc2c3c4c(c(O)ccc4c4ccc(O)c1c24)OC(O)(C(=O)O)C3 (configuration not stated) [XANALTERIC ACID II] | inactive

tested on: Pseudomonas aeruginosa; experiment: Antibacterial activity against multidrug-resistant Pseudomonas aeruginosa by broth dilution method; type: functional, organism-based; details: not given; method in brief: as §1

Row | SMILES | Activity
68 | O=C1C=Cc2c3c4c(c(O)ccc4c4ccc(O)c1c24)OC(C(=O)O)C3O (configuration not stated) [XANALTERIC ACID I] | inactive
69 | COc1cc(O)c(C(=O)O)c(-c2c(C)cc(C(=O)O)oc2=O)c1 [ALTERNARIAN ACID] | inactive
70 | COc1cc(O)c2c(c1)C1C[C@H](O)[C@@H](O)C[C@@]1(C)OC2=O (some centres not stated) | inactive
71 | O=C1C[C@@H](O)[C@H]2c3c(ccc(O)c31)-c1ccc(O)c3c1[C@]2(O)C=CC3=O | inactive
72 | COc1cc(O)c2c(=O)oc3cc(O)cc(C)c3c2c1 | inactive
73 | COc1c(CC(C)O)c2c3c(CC(C)O)c(OC)c(=O)c4c(O)cc5c(c6c(cc(O)c(c1=O)c62)OCO5)c43 (configuration not stated) | inactive
74 | O=C1C=Cc2c3c4c(c(O)ccc4c4ccc(O)c1c24)OC(O)(C(=O)O)C3 (configuration not stated) [XANALTERIC ACID II] | inactive

tested on: not listed separately; experiment: Cytotoxicity against mouse L5178Y cells assessed as cell viability at 10 ug/ml after 24 hrs by MTT assay; type: cell-based; details: read-out: Activity
Method in brief: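 Mouse lymphoma L5178Y cells; viability read by MTT tetrazolium microculture assay. Run as three independent experiments, each in triplicate. Medium with 0.1% (v/v) EtOH served as the negative control in every experiment.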

Row | SMILES | viability at 24 h, 10 ug/ml [%]
75 | O=C1C=Cc2c3c4c(c(O)ccc4c4ccc(O)c1c24)OC(C(=O)O)C3O (configuration not stated) [XANALTERIC ACID I] | 45
76 | COc1cc(O)c(C(=O)O)c(-c2c(C)cc(C(=O)O)oc2=O)c1 [ALTERNARIAN ACID] | 99.2
77 | O=C1C=Cc2c3c4c(c(O)ccc4c4ccc(O)c1c24)OC(O)(C(=O)O)C3 (configuration not stated) [XANALTERIC ACID II] | 87.5
